# Screening data: PubChem BioAssay, several laboratories
# MT1-MMP act inh: blocks activation of human MT1-MMP | P50281 | HT1080 RFP-PRO-GFP cells, GFP/RFP ratio fluorescence, overnight; percent of plate control window, DMSO zero | GFP/RFP ratio change, % at 20 µM | actives 0.061% (n = 360,000);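 active means GFP/RFP ratio change of at least 30% with cell ATP level not reduced by more than half and red fluorescence within 50% of control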
#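 Assay system: HT1080 RFP-PRO-GFP cells. Benchmarks: DMSO vehicle wells and RFP-L50D-GFP reporter cell wells. Times: overnight cell settling, then overnight compound exposure, 37 °C, 5% CO2. Compound: 20 µM single dose, 1% DMSO. Read-out basis: GFP/RFP fluorescence ratio.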
# SKN-1 block: C. elegans SKN-1 inhibition | inhibition, % at 21.8 µM | actives 0.49% (n = 360,000) | C. elegans VP596 Pgst-4::GFP/RFP ratio, acrylamide-induced, 24 h;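 active means interference check ratio from 0.5 to 1.5 plus GFP to RFP signal ratio inhibition reaching or exceeding a fixed threshold, cut at about 30% in these data, passing the limit was not always enough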
# hiPSC survival: increases survival of single human iPS cells; hiPSC single-cell survival, ATPlite luminescence; 100% = ROCK inhibitor wells, 0% = DMSO; survival enhancement, % at 20 µM; actives 0.044% (n = 360,000); AID 602274; in the data active means survival enhancement above about 18%;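 further: cells exposed to compounds for 16 hours before the ATP read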
# Tb MetRS inh: blocks T. brucei methionyl-tRNA synthetase activity. purified T. brucei MetRS, ATP depletion, Kinase-Glo luminescence. inhibition, % at 11.9 µM. actives 0.4% (n = 360,000). AID 624268;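 active means inhibition above a per-plate cutoff of the control wells' mean inhibition plus 3 SD, cut at about 5.5% in these data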;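 further: 0% = DMSO wells median and 100% = median of wells with control inhibitor compound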
#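 assay system = parasite MetRS enzyme | timing = 15 min preincubation, 2 h reaction, all 25 °C | evaluation = percent inhibition relative to median high and low control wells | medium = HEPES buffer containing pyrophosphatase, BSA, spermine, DTT | compound = single dose, 11.9 µM final nominal, 0.9% final DMSO | detection = Kinase-Glo luminescence, ATP depletion format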
# PREPL inhibitor: inhibitors of human prolyl oligopeptidase-like enzyme PREPL | recombinant PREPL, fluorescence polarization activity-based probe | actives 0.68% (n = 320,000) | inhibition, % at 5.96 µM; in the data active means inhibition above about 43%;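 further: 0% = enzyme with DMSO and 100% = wells lacking enzyme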
# Target sequence (Q4J6C6 whole entry, looked up): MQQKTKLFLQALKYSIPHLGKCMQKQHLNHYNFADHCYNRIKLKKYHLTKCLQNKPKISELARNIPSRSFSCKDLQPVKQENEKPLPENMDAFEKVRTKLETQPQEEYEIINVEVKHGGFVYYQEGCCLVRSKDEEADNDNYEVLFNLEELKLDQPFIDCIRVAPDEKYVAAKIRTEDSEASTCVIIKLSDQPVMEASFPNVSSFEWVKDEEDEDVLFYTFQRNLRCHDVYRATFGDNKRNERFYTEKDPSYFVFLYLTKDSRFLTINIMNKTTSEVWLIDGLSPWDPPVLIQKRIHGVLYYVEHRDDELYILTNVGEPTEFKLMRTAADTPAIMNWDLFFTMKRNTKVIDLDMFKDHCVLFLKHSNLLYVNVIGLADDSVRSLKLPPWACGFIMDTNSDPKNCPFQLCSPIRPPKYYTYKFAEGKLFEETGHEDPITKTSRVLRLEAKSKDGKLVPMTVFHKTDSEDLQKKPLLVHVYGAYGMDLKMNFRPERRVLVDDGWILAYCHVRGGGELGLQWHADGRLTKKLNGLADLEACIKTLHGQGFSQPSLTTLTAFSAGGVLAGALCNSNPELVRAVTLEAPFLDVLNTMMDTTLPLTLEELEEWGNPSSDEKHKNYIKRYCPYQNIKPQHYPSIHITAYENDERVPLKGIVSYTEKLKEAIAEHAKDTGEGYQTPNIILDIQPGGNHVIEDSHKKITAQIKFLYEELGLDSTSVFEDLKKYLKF
# E coli Lon inh: inhibits E. coli Lon protease; purified E. coli Lon protease, fluorescence polarization; inhibition, % at 7.94 µM; actives 0.42% (n = 360,000); in the data active means inhibition above about 13%, passing the limit was not always enough;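 further: 0% = enzyme with probe and DMSO and 100% = no enzyme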
# eLon confirm: E. coli Lon inhibition confirmation; purified E. coli Lon, fluorescence polarization; shares compounds with E coli Lon inh; actives 31% (n = 1,400); inhibition, % at 7.94 µM; in the data active means inhibition above about 16%;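 further: 0% = enzyme with probe and DMSO and 100% = no enzyme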
# * marks the source's active call; other numbers are inactive results; . = not tested or not shown; + = active, no number. Compounds with a hit are over-represented: about 1.8% of the library has one in this group of screens.
SMILES,MT1-MMP act inh,SKN-1 block,hiPSC survival,Tb MetRS inh,PREPL inhibitor,E coli Lon inh,eLon confirm
O=C(O)CCc1ccc(-c2cccs2)n1NC(=O)c1ccco1,1.3,-5.2,-0.7,-0.9,2.4,-17.0,.
O=C(COC(=O)C1CC2CCCC(C1)C2=O)Nc1cccc(F)c1 (centres undefined),1.0,24.0,2.5,-0.4,12.8,-6.7,.
CN(CCO)c1nc(N)c2c(N)nc3c(c2c1C#N)CC(=O)N3C1CCCC1,.,.,.,.,39.1,.,.
CC(C)(C)c1cc[n+](-c2[nH]c(=O)sc2/C=N/NC(=O)c2ccccc2[O-])cc1,-19.8,-12.1,2.8,0.6,11.9,43.3*,35.8*
O=c1[nH]c(-[n+]2ccc3ccccc3c2)c(/C=N/N=C(\[O-])c2ccccc2)s1,-12.2,3.4,0.7,0.5,14.1,43.2*,-2.4
C1C2CC3C1C3C2=NN=C1C2CC3C(C2)C13,1.0,-7.7,1.6,0.1,.,-2.1,.
O=C1CC[C@@H](CN(Cc2ccccn2)Cc2nc(Cc3cccc(C(F)(F)F)c3)no2)N1,-0.6,-10.8,-2.4,-0.4,13.4,-6.8,.
S=c1[nH]nc(CCc2nc3ccccc3[nH]2)n1-c1ccccc1,4.0,10.3,-3.0,0.3,2.0,-12.2,.
CCOC(=O)CSCC(NC(=O)OC(C)(C)C)C(=O)OCC (centres undefined),0.4,4.9,-3.3,0.2,10.1,-4.7,.
CCC(=O)Nc1nnc(C(C)(C)C)s1,1.8,-1.8,13.1,-0.7,20.9,18.3*,-9.9
Cc1ccc(-n2c(C)cc(C(=O)CN3CCOCC3)c2C)cc1,-0.4,20.2,0.9,-0.1,0.2,18.9*,1.6
COc1ccccc1CNc1nc(NCc2ccc3occc3c2)c2sccc2n1,-3.3,12.5,-2.2,-0.2,.,-0.4,.
Fc1ccc(Oc2nnnn2-c2ccccc2)cc1,-0.3,7.3,-0.2,-0.3,10.2,-2.4,.
CCCOc1c(Br)cc(C2C3=C(CCCC3=O)N(CC)C3=C2C(=O)CCC3)cc1OC,-6.1,-3.7,-1.2,0.7,2.4,-5.5,.
CCn1c(SCC(=O)c2cc(C)n(C)c2C)nnc1-c1ccccc1,4.6,12.5,-0.9,-0.6,-0.4,2.0,.
N#CC1(C#N)COC23CCCCC2C1(C#N)C(=N)O3 (centres undefined),-27.9,28.6,0.3,0.2,18.9,23.3*,10.0
COc1cc(OC)cc(C(=O)N[C@H](C(=O)OCn2nnc3ccccc3c2=O)C(C)C)c1,-8.9,-5.0,4.7,-0.2,3.3,15.8*,-7.7
CCc1ccc[n+](-c2[nH]c(=O)sc2/C=N/N=C(\N)[O-])c1,0.7,4.8,0.5,-0.5,2.2,-1.4,.
COc1cccc(F)c1C(=O)NC(=O)Nc1ccc2nc(C)oc2c1,-10.0,0.6,1.0,3.4,15.8,110.0*,-8.8
C=C(C)C1CC=C(C)/C(=N/NC(=O)CNc2ccc(C)cc2C)C1 (centres undefined),-3.3,6.4,1.5,-0.4,11.3,-6.3,.
COc1ccc(C2OC34CCCCC3C(C#N)(C#N)C2(C#N)C(=N)O4)cc1 (centres undefined),-35.6,25.1,-2.9,-0.7,13.6,33.9*,34.2*
Cc1cccc(NC(=O)CCS(=O)(=O)c2ccc3nc(C)sc3c2)c1,4.7,-17.2,-0.6,0.0,.,-8.5,.
CCN(CC)CCCNc1ccc2ncn3c4ccc(O)cc4c(=O)c1c23,-112.2,-47.6,-4.7,0.2,.,+,+
O=[N+]([O-])c1ccc(Cc2ccc([N+](=O)[O-])cc2)cc1,3.0,-7.4,1.2,-0.1,.,6.1,.
COc1ccccc1-n1c(SCC(=O)NC2CCS(=O)(=O)C2)nc2ccccc2c1=O (centres undefined),1.8,-3.6,-0.5,-0.5,12.2,18.7*,2.1
SMILES,MT1-MMP act inh,SKN-1 block,hiPSC survival,Tb MetRS inh,PREPL inhibitor,E coli Lon inh,eLon confirm
Cc1cc(C)c[n+](-c2[nH]c(=O)sc2/C=N/NC([S-])=Nc2ccccc2)c1,-83.7,-15.3,-0.4,-0.1,12.9,69.5*,75.7*
Cc1ccc(C(O)c2ncc(-c3cccc(C(F)(F)F)c3)[nH]2)cc1 (centres undefined),6.0,4.1,1.7,-0.4,.,14.9*,2.2
CN(Cc1ccccc1)C(=O)CN1C(=O)c2ccc([N+](=O)[O-])cc2C1=O,-2.2,9.8,-0.4,-0.2,5.1,18.5*,-1.3
Cc1[nH][nH]c(=O)c1/C=N/N1CCOCC1,0.1,4.3,4.6,-1.8,-9.3,3.1,.
CN(C(=O)C(=O)c1cn(CC(=O)N2CCCC2)c2ccccc12)C1CCCCC1,-1.8,14.3,-0.3,-0.4,11.5,39.1*,-11.7
N#Cc1cccn1-c1nccc(-c2cccs2)n1,-2.1,26.9,-2.3,0.1,-17.6,-5.6,.
COc1ccc(S(=O)(=O)N2C3CCC2CC(NC(=O)NC2CCCCC2)C3)cc1 (centres undefined),-4.3,9.8,0.4,-0.4,4.4,82.0*,0.2
O=C1CN(C(=O)c2ccccc2F)C(c2ccccc2)c2cc(F)ccc2N1 (centres undefined),-10.4,24.7,5.4,-0.5,6.5,18.5*,-9.9
O=C(N/N=C/c1cc2c3c(c1O)CCCN3CCC2)c1ccccc1O,-47.8,16.1,-2.3,-0.1,.,67.2*,103.5*
CC1OC23CCCCC2C(C#N)(C(=N)O3)C1(C#N)C#N (centres undefined),-1.6,22.2,-0.3,-0.5,3.1,-10.9,.
Cc1cc(N2C(=O)C(O)=C(C(=O)c3ccco3)C2c2ccc(O)cc2)no1 (centres undefined),3.8,4.2,6.5,-0.4,5.7,-3.3,.
O=C(Oc1ccc2c(c1)O/C(=C\c1ccncc1)C2=O)c1cccs1,-13.9,-4.9,-0.4,-0.2,17.6,54.5*,23.9*
O=C(CNS(=O)(=O)c1ccc2ccccc2c1)OCc1nnc(-c2ccccc2)o1,0.4,-4.1,0.8,-0.3,-27.6,-7.0,.
Cc1nc(NC(=O)c2ccccc2)sc1-c1cc(C(=O)N2CCOCC2)nn1Cc1ccccc1,0.2,-17.2,2.4,-0.3,.,-12.7,.
Cc1ccc(C(=O)Oc2ccccc2N2CCOCC2)cc1,2.2,7.7,-0.5,-0.3,-1.8,6.0,.
Cc1cc(C(=O)NCC(=O)OCC(=O)NCC2CCCO2)ccc1[N+](=O)[O-] (centres undefined),4.7,-0.1,-0.5,-0.1,1.5,-10.2,.
NNC(=O)CCn1c2ccccc2c2ccccc21,-1.7,2.0,2.6,-0.5,-0.8,20.7*,-8.3
O=C(CC1c2cc(F)ccc2C=C(c2ccsc2)N1c1ccc(C#CCCO)cc1)c1ccco1 (centres undefined),-9.6,17.5,0.1,-0.3,.,-9.5,.
